System: MS2 coat protein
Assay: apparent Kd, MS2 coat protein; higher = weaker binding; RNA-MaP array; FMN 200 µM where present
Method in brief: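 Apparent Kd: the median of filtered binding-curve fits from single clusters. Designs were transcribed on Illumina sequencing-chip clusters by stalled E. coli RNA polymerase and titrated with SNAP-549-labelled MS2 coat protein from 0.7 or 1.5 nM, doubling to 3 µM, in 100 mM Tris-HCl pH 7.5, 80 mM KCl, 4 mM MgCl2, BSA, DTT, yeast tRNA and Tween-20. Each series ran without and then with constant ligand, and green signal was normalised to red-channel RNA signal and control-cluster median Fmax.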

[1] = designed as: OFF switch for flavin mononucleotide, no ligand
[2] = ligand present: flavin mononucleotide, designed as: OFF switch for flavin mononucleotide
[3] = designed as: ON switch for flavin mononucleotide, no ligand
[4] = ligand present: flavin mononucleotide, designed as: ON switch for flavin mononucleotide

Sequence	apparent Kd [1]	apparent Kd [2]	apparent Kd [3]	apparent Kd [4]
CCGGAAAUACAGGAUAUAGGAGUAAAUAUACUCCUAGAAGGGUAUACAUGAGGAUCACCCAUGUGUCCUACCGG	26.6 nM	27.3 nM		
CCGGAAGUACAGGAUAUCGUAACGGAAACGUUACGAGAAGGGUAUACAUGAGGAUCACCCAUGUGUCCUACCGG	28.3 nM	26.6 nM		
CCGGCUAAAGGAUAUGUGUGUAGCAACAUGAGGAUCACCCAUGUGAUGUCCUAGGUUAGCACAGAAGGUUACUAUU	35.6 nM	34.1 nM		
CCGGGCAUCGGCCCAUCUAGGCGAAGAAGGGACACGGCCAAGAUCUCACAUGAGGAUCACCCAUGUCAGGAUAUUUGGUUGGAU	6.56 nM	10.3 nM		
CCGGUUGGCGCAGGAUAUACAUGAGGAUCACCCAUGUUCAUCAGGAUCACCGAUGAGUUUUUGUUGUAGAAGGGUGGCCCGGCC	35.2 nM	37.2 nM		
CCGGUUGGCGCAGGAUAUACAUGAGGAUCACCCAUGUUGAUGAGGAUCACCCAUCAGUUUUUGUUGUAGAAGGGUGGCCCGGCC	23.1 nM	19.3 nM		
CCGGUUUAUGGAGGAUAUGGAGCCUUAUUGGCUCCAGAAGGCUAAUAACAUGAGGAUCACCCAUGUCGGCGGUCUAAUGACCGA			33.1 nM	20.6 nM
CCGUAAUAUGGAGGAUAUGGAGCCUUAUUGGCUCCAGAAGGUCAUAAAACAUGAGGAUCACCCAUGUCGGCGGUCAAUAGACCG			55.7 nM	20.5 nM
CCGUCGCUUAGCGCUCCUCAUACAUGAGGAUCACCCAUGUACAGAAGGCGGAGGGCCAGGCCCACCGAGGAUAUGUAAGUGUGA	73 nM	73.2 nM		
CCGUUGGGCUAGAAGGCUCCGGGAGAGCCGCGGAGAGGAUAUAGCACAUGAGGAUCACCCAUGUGGUAUGACCUUAUGUAAUCA	33.7 nM	62.9 nM		
CCUAAGGACACAGGAUAUAGCGUGAUGGCUGGACUCCAACGGCGAGCGGCGCUAGAAGGGUGACCACAUGAGGAUCACCCAUGU			496 nM	195 nM
CCUAAGGAGGUAGGAUAUUGUGUGGUGGCCGGGCUCCCACGGCGAGCGGCACAAGAAGGAUCCCUACAUGAGGAUCACCCAUGU			25.5 nM	20.3 nM
CCUACCAUCACAGGAUAUGCUAUCCUUUGGGUAGCAGAAGGGUGAUAACAUGAGGAUCACCCAUGUGGUAGGCCCGGUGACGGG			768 nM	227 nM
CCUAGUGUGCAGAAGGAGAGUUAACUGCCCGUCGAUGGACUGCACAGAGCUCUAGGAUAUGCACAUGAGGAUCACCCAUGUGCU	6.53 nM	7.76 nM		
CCUAGUUGGUAAGGAUAUCCUACACUAUUCUGACCCGUGCAGGCUACAUGAGGAUCACCCAUGUGGGAGAAGGUGCGUCAACGU	12.6 nM	11.8 nM		
CCUCAGAACAAGAAGGUGGGAGAAGAGUAUAACUAAGGAUAUUGAAAGGGAUGAACAUGAGGAUCACCCAUGUAAGGAAUCGUG	52.8 nM	40.9 nM		
CCUCCACAUGAGGAUCACCCAUGUCAGGAUAUCGUGUGUUUUUUUUCGGUCGCGCGUGCGAGAAGGGACGUCUU	22.1 nM	25 nM		
CCUCCACAUGAGGAUCACCCAUGUCAGGAUAUCGUGUGUUUUUUUUCGGUCUUUCGUGCGAGAAGGGACGUCUG	27.4 nM	29.9 nM		
CCUCCAUCAUGAGGAUAUGGCACCUUAUUGGUGCCAGAAGGCAUGUCUCUUGACAUGAGGAUCACCCAUGUAAUAAAUUGGAGG			1150 nM	109 nM
CCUCGACAUGAGGAUCACCCAUGUCAGGAUAUUGUGUAUCGGGUUUUUUACGGAAAGGCGAGAAGGGAUGUGUG	18.4 nM	16.9 nM		
CCUCGACAUGAGGAUCACCCAUGUCAGGAUAUUGUGUCUCGGGUUUUUUACCGAUAGGCAAGAAGGGAUGUGUG	23.4 nM	31 nM		
CCUCUACAUGAGGAUCACCCAUGUGAGGAUAUAAGAUUGCGAAUUCCGCACUACGGUCUUAGAAGGCGCGUGGA	16.4 nM	30.5 nM		
CCUCUGUGAGGAUAUCUAGAGUAGGCUGACAAUGUCAUUCAGGAGAAGGUACAUGAGGAUCACCCAUGUUCGGC	24.4 nM	56.3 nM		
CCUCUGUUAGGAUAUCAAACACUAUCUGCUCCAGAGUUAAGUGAGAAGGGACAUGAGGAUCACCCAUGUAAAAU	26.9 nM	33.7 nM		
CCUGAGUCAGGAUAUUGUACCAGCCUGAAGCCAGGCUGACCCAAGAAGGGACAUGAGGAUCACCCAUGUGAAAA	27 nM	25.6 nM		
CCUGCACAUGAGGAUCACCCAUGUUAGGAUAUCUCGCCGCCUAAACGAAUGGUGGCCCAGAGAAGGAACAGGGC	28.6 nM	41.3 nM		
CCUGGCUUAGGAUAUACAGGAACCGAGAACCCGGAAGUGAAACAUGAGGAUCACCCAUGUAGAAGGAAGAAAGC	26.8 nM	23.1 nM		
CCUGUACAUGAGGAUCACCCAUGUUAGGAUAUUCAGCCCGUCGAGUAUAAGGGUUUAAGAAGAAGGGACGUGGC	15.4 nM	16.1 nM		
